The source made the active and inactive calls. The rule behind the calls is not given here.
What was measured:
PRMT5/MEP50 complex [1] = target: T1, PRMT5/MEP50 complex (Homo sapiens, UniProt O14744); test: Inhibition of recombinant human N-terminal FLAG-tagged PRMT5 (2 to end residues) /human N-terminal His-tagged MEP50 (2 to end residues) expressed in HEK293F cells using histone H4 as substrate preincubated for 15 mins followed by substrate/S-adenosyl methionine addition measured after 60 mins by alpha LISA assay; parameters: species or system HEK293
PRMT5/MEP50 complex [2] = target: T1, PRMT5/MEP50 complex; test: Inhibition of recombinant human N-terminal FLAG-tagged PRMT5 (2 to end residues)/human N-terminal His-tagged MEP50 (2 to end residues) expressed in HEK293F cells using histone H4 as substrate in presence of [3H]-SAM after 60 mins by chemiluminescent assay; assay type: cell-based, HEK293; settings: in the assay text read “radioactive methylation assay” for “chemiluminescent assay”
Outline: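 PRMT5/MEP50 complex in modified Tris buffer with 3-fold diluted compound (1% DMSO final) preincubated 15 min at RT. Substrate added and reaction started with [3H]-SAM; 60 min at RT, stopped with cold SAM. Transferred to Flashplate, washed, counted on MicroBeta.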

[3] = target: T2, PRMT5/MEP50 complex (Homo sapiens) (UniProt O14744+Q9BQA1); test: (§1) Uncompetitive inhibition of recombinant human N-terminal FLAG-tagged PRMT5 (2 to end residues) /human N-terminal His-tagged MEP50 (2 to end residues) expressed in HEK293F cells using peptide substrate preincubated for 15 mins followed by substrate/[3H]-SAM addition measured after 60 mins under varying concentration of SAM; assay type: cell-based
Outline: (§2)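 Mechanism study in modified Tris buffer. PRMT5/MEP50 preincubated 15 min at RT with serially diluted compound (1% DMSO final), then peptide added and reaction started with [3H]-SAM. For the SAM study, [3H]-SAM was set at 7 concentrations with fixed peptide. For the peptide study, peptide was set at 7 concentrations with fixed SAM. Run 60 min at RT, stopped with cold SAM, Flashplate capture, MicroBeta counting.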

[4] = target: T2, PRMT5/MEP50 complex (Homo sapiens); test: as §1, with “Competitive inhibition” for “Uncompetitive inhibition”, “of peptide” for “of SAM”; assay type: cell-based; outline: as §2
HUVEC = test: Cytotoxicity against human HUVEC assessed as cell growth inhibition after 8 days by Cell Titer-Glo assay; assay type: cell-based; settings: 192 h
Outline: (§3)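 Normal cells (HUVEC from ATCC; RCTEC) grown in RPMI1640 with 10% FBS and 1% penicillin/streptomycin, 5% CO2, 37 °C. Seeded at 0.5–1 × 10^5 cells/well; compound (0–100 μM) added after 6 h. Cells counted and replated with fresh medium and compound every 4 days over 8 days. Viability by CellTiter-Glo luminescence; concentration–response curves fitted at each time point.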

JeKo-1 = test: Cytotoxicity against human JeKo1 cells assessed as cell growth inhibition after 12 days by Cell Titer-Glo assay; assay type: functional, cell-based; settings: JeKo-1, 288 h
Outline: (§4)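 Cancer lines grown in RPMI1640 with 10% FBS and 1% penicillin/streptomycin, 5% CO2, 37 °C. Seeded at 0.5–1 × 10^5 cells/well; compound (0–100 μM) added after 6 h. Counted and replated at equal numbers with fresh medium and compound every 4 days, up to 12 days. Viable cells by CellTiter-Glo luminescence; concentration–response curves fitted at each time point.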

[5] = target: T2, PRMT5/MEP50 complex (Homo sapiens); test: as §1, with “Non-competitive inhibition” for “Uncompetitive inhibition”, “of peptide” for “of SAM”; assay type: cell-based; outline: as §2
[6] = target: Protein arginine N-methyltransferase 5 (Homo sapiens) (UniProt O14744); test: Inhibition of PRMT5 in human MV411 cells assessed as downregulation of SmD3 after 6 days by Western blot analysis; assay type: cell-based
Outline: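 MV4-11 cells treated with compound over a 0–20 μM titration for 6 days. Whole-cell lysates run on 4–12% SDS-PAGE, transferred to nitrocellulose, blocked in 5% milk. Probed overnight at 4 °C with anti-symmetric dimethylarginine (SDMA) and GAPDH antibodies, then HRP secondary. SmD3-colocalizing band assessed.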

KOPN-8 = test: Cytotoxicity against human KOPN8 cells assessed as cell growth inhibition after 12 days by Cell Titer-Glo assay; settings: KOPN-8, 288 h
[7] = Cytotoxicity against human RCTEC assessed as cell growth inhibition after 8 days by Cell Titer-Glo assay; assay type: cell-based; settings: 192 h; outline: as §3
MV4-11 [8] = test: Cytotoxicity against human MV411 cells assessed as cell growth inhibition after 8 days by Cell Titer-Glo assay; assay type: functional, cell-based; settings: MV4-11, 192 h; outline: as §4
Z-138 = test: Cytotoxicity against human Z138 cells assessed as cell growth inhibition after 12 days by Cell Titer-Glo assay; assay type: functional, cell-based; settings: Z-138, 288 h; outline: as §4
MV4-11 [9] = test: Cytotoxicity against human MV411 cells assessed as cell growth inhibition after 12 days by Cell Titer-Glo assay; settings: MV4-11, 288 h
MV4-11 [10] = test: Cytotoxicity against human MV411 cells assessed as cell growth inhibition after 4 days by Cell Titer-Glo assay; assay type: functional, cell-based; settings: MV4-11, 96 h; outline: as §4
[11] = target: T2, PRMT5/MEP50 complex (Homo sapiens); test: as §1, with “Competitive” for “Uncompetitive”; assay type: cell-based; outline: as §2

T1 sequence (O14744 whole entry): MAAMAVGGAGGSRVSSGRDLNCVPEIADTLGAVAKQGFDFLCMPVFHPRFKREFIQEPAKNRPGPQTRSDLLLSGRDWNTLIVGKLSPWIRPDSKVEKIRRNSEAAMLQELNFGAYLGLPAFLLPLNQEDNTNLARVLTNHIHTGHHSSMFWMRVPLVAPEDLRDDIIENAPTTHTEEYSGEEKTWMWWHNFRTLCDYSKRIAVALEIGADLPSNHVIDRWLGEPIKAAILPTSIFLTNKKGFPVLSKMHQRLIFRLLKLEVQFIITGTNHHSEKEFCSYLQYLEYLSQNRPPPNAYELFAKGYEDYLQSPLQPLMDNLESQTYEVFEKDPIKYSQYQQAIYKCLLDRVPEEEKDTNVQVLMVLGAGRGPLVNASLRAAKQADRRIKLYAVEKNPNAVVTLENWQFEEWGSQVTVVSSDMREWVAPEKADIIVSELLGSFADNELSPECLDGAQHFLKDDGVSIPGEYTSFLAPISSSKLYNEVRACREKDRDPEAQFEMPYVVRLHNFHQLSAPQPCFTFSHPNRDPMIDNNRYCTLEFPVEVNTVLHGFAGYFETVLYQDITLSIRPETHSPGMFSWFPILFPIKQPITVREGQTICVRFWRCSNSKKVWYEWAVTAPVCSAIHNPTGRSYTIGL
T1 sequence (Q9BQA1 whole entry, further chain): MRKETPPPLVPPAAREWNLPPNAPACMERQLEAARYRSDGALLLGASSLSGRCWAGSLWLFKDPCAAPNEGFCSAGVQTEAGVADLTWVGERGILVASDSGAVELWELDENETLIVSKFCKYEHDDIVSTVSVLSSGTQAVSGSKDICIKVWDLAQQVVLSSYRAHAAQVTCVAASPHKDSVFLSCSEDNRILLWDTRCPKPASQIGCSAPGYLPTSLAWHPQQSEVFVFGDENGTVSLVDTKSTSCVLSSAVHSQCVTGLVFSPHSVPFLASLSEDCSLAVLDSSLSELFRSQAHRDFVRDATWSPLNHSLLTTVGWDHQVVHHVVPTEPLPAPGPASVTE
Chain of Protein arginine N-methyltransferase 5 (Homo sapiens) (O14744 whole entry): as the sequence (O14744 whole entry) above

IC50 (PRMT5/MEP50 complex [1]) [µM]	Compound	other results
19	COc1ccc2[nH]c(SCC(=O)Nc3ccccc3OC)nc2c1	–
> 100	COC(=O)c1ccccc1NC(=O)CSc1nc2c(C)cccc2[nH]1	–
> 200	COc1ccc2[nH]c(SCC(=O)Nc3ccccc3C(=O)N(C)C)nc2c1	–
47	COc1ccc2[nH]c(SCC(=O)Nc3ccccc3Cl)nc2c1	–
> 200	COc1ccc2[nH]c(SCC(=O)Nc3ccccc3C)nc2c1	–
1.9	CCOC(=O)c1ccccc1NC(=O)CSc1nc2cc(OC)ccc2[nH]1	–
> 100	COC(=O)c1ccccc1NC(=O)CSc1nc2c(Cl)cccc2[nH]1	–
> 100	COC(=O)c1ccccc1NC(=O)CSc1nc2c(OC)cccc2[nH]1	–
> 100	COc1ccc2[nH]c(SCC(=O)Nc3ccccc3C(=O)O)nc2c1	–
1.6	CNc1ccc2[nH]c(SCC(=O)Nc3ccccc3C(=O)OC)nc2c1	–
23	O=C(/C=C/c1ccc(-c2ccccc2[N+](=O)[O-])o1)c1ccccc1	IC50 (PRMT5/MEP50 complex [2]): 169 µM
–	O=C(NC[C@H](O)CN1CCc2ccccc2C1)c1cc(NC2COC2)ncn1	inhibition [3]: Active; inhibition [4]: Active
0.83	COC(=O)c1ccccc1NC(=O)CSc1nc2cc([N+](=O)[O-])ccc2[nH]1	–
87	COC(=O)c1ccccc1NC(=O)CSc1nc2ccncc2[nH]1	–
0.33	COC(=O)c1ccccc1NC(=O)CSc1nc2cc(N(C)C)ccc2[nH]1	–
> 100	COC(=O)c1ccccc1NC(=O)CSc1nc2cc(O)ccc2[nH]1	–
8.4	COC(=O)c1ccccc1NC(=O)CSc1nc2nc(OC)ccc2[nH]1	–
3.3	COC(=O)c1ccccc1NC(=O)CSc1nc2cc(F)ccc2[nH]1	–
27	Clc1ccc(CNCC2CCNCC2)cc1Cl	–

IC50 (PRMT5/MEP50 complex [1]) [µM]	Compound	other results
0.53	CCCOc1ccc2[nH]c(SCC(=O)Nc3ccccc3C(=O)OC)nc2c1	–
> 200	CNC(=O)c1ccccc1NC(=O)CSc1nc2cc(OC)ccc2[nH]1	–
27	COc1ccc(C(=O)NC2C=NCS2)c(OC)c1 (stereo not drawn)	–
–	COC(=O)c1ccccc1NC(=O)CSc1nc2cc(OC)ccc2[nH]1	Activity (HUVEC): Non-Toxic; EC50 (JeKo-1): 15 to 70 µM; inhibition [5]: Active; inhibition [6]: Dose-dependent effect; EC50 (KOPN-8): 15 to 70 µM; Activity [7]: Non-Toxic; EC50 (MV4-11 [8]): 25.7 µM; EC50 (Z-138): 15 to 70 µM; EC50 (MV4-11 [9]): 6.53 µM; EC50 (MV4-11 [10]): 80.7 µM; inhibition [11]: Active
2.9	COc1ccc2[nH]c(SCC(=O)Nc3ccccc3C(C)=O)nc2c1	–
8.1	COC(=O)c1ccccc1NC(=O)CSc1nc2ccccc2[nH]1	IC50 (PRMT5/MEP50 complex [2]): 24 µM
26	Cc1ccc(OCc2nnc3sc(-c4cccnc4)nn23)cc1	IC50 (PRMT5/MEP50 complex [2]): > 200 µM
52	COC(=O)c1cccc(NC(=O)CSc2nc3cc(OC)ccc3[nH]2)c1	–
0.5	COC(=O)c1ccccc1NC(=O)CSc1nc2cc(Cl)ccc2[nH]1	–
33	COc1ccc2[nH]c(SCC(=O)Nc3ccccc3)nc2c1	–
1.4	COC(=O)c1ccccc1NC(=O)CSc1nc2cc(C)ccc2[nH]1	–
40	COC(=O)c1ccccc1NC(=O)CSc1nc2cc(N)ccc2[nH]1	–
0.35	CCOc1ccc2[nH]c(SCC(=O)Nc3ccccc3C(=O)OC)nc2c1	–
25	COc1ccc2[nH]c(SCC(=O)Nc3ccccc3N(C)C)nc2c1	–
> 100	COC(=O)c1ccc(NC(=O)CSc2nc3cc(OC)ccc3[nH]2)cc1	–
2.8	COC(=O)c1ccccc1NC(=O)CSc1nc2cc(OC(C)C)ccc2[nH]1	–
18	OCCNCc1c(OCc2ccccc2F)ccc2ccccc12	IC50 (PRMT5/MEP50 complex [2]): 172 µM
0.34	COC(=O)c1ccccc1NC(=O)CSc1nc2cc(Br)ccc2[nH]1	–
2.4	COC(=O)c1ccncc1NC(=O)CSc1nc2cc(OC)ccc2[nH]1	–

— ChEMBL document CHEMBL4011642, “Potent, Selective, and Cell Active Protein Arginine Methyltransferase 5 (PRMT5) Inhibitor Developed by Structure-Based Virtual Screening and Hit Optimization” (J Med Chem, 2017)
